Measurements from ChEMBL document CHEMBL1132954, “Synthesis and structure-activity relationships of chiral allosteric modifiers of hemoglobin” (2000).
Several values for one entry are separate records, joined by “and”; a condition that tells them apart may be missing. Identical values can stand only once.

Key:
[1] = Hill coefficient at 50% saturation in the presence of effector
[2] = molecular target: T1, Hemoglobin HbA (Homo sapiens) (UniProt P69905+P68871); experiment: Ratio of P50e to P50c (P50 control value with no effector present, 5 mmHg); type: functional
T1 sequence (P68871 2-147 partner limits assumed): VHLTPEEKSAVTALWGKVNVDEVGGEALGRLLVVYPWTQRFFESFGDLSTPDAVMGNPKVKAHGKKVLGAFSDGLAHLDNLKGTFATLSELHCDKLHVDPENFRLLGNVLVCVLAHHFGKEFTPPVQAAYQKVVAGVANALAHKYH
T1 sequence (P69905 2-142 limits assumed): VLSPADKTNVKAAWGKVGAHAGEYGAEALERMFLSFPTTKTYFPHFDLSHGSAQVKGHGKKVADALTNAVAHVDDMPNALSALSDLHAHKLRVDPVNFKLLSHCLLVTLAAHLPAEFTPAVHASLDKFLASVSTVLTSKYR
Method in brief: (§1)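 Purified stripped human adult Hb in 50 mM bis-Tris, 100 mM NaCl, pH 7.2, at 60-70 µM heme, with effector at 0.5 mM. Catalase and EDTA were added, and the sample was saturated with carbogen. The curve was recorded on a Hemox analyzer as O₂ pressure was lowered over 45-60 min, with saturation read at 577/586.2 nm. P50 came from linear regression of 40-60% saturation points. Single runs, each with its own no-effector control.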

[3] = molecular target: T1, Hemoglobin HbA (Homo sapiens); experiment: Oxygen pressure at which hemoglobin is 50% saturated with oxygen in the presence of the effector.; type: functional; method in brief: as §1
[4] = organism: Homo sapiens; experiment: (§2) P50e is the value in the presence of the effector in whole blood in experiment 2 (in vitro); type: functional
Method in brief: (§3)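 Heparinized whole blood from healthy volunteers, kept on ice, was given the effector sodium salt from a 200 mM DMSO stock to 5.0 mM final. It was tonometered about 10-12 min at 37 °C and equilibrated at 20%, 40% and 60% O₂. pH, pCO₂, pO₂ and sO₂ were read by blood gas analyzer and co-oximeter, at least in duplicate. ΔP50 = P50e − P50c.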

[5] = The difference between P50e and P50c tested.; type: functional; method in brief: as §3
[6] = organism: Homo sapiens; experiment: (§4) P50C is the control value in whole blood in experiment.; type: functional; method in brief: as §3
[7] = organism: Homo sapiens; experiment: (§5) P50e is the value in the presence of the effector in whole blood in experiment 1 (in vitro); type: functional; method in brief: as §3
[8] = as §5; type: functional, Homo sapiens; method in brief: as §3
[9] = P50e is the value in the presence of the effector in whole blood in experiment 3 (in vitro); type: functional, Homo sapiens; method in brief: as §3
[10] = as §2; type: functional, Homo sapiens; method in brief: as §3
[11] = as §4; type: functional, Homo sapiens; method in brief: as §3

Cc1cc(C)cc(NC(=O)Cc2ccc(OC3(C(=O)O)CCOC3C)cc2)c1 (centres undefined) gave a Hill coefficient (n50) [1] of 2.4, a P50e/P50c [2] of 1.5 and a P50e [3] of 7.6 mmHg.
With CCC(C)(Oc1ccc(CC(=O)Nc2cc(C)cc(C)c2)cc1)C(=O)O (single isomer, unassigned; (+)) the Hill coefficient (n50) [1] was 2.4, the P50e/P50c [2] was 3.5 and the P50e [3] was 17.4 mmHg.
Cc1cc(C)cc(NC(=O)Cc2ccc(O[C@@]3(C(=O)O)CCO[C@@H]3C)cc2)c1 showed a Hill coefficient (n50) [1] of 2.8, a P50e/P50c [2] of 1.5 and a P50e [3] of 7.7 mmHg.
Molecule CC(C)(Oc1ccc(CC(=O)Nc2ccc3c(c2)CCC3)cc1)C(=O)O has a Hill coefficient (n50) [1] of 2.6, a P50e/P50c [2] of 3 and a P50e [3] of 15.3 mmHg.
Work on CC(Oc1ccc(CC(=O)Nc2ccc3c(c2)CCC3)cc1)C(=O)O (centres undefined) yielded a Hill coefficient (n50) [1] of 2.7, a P50e/P50c [2] of 1.3 and a P50e [3] of 6.3 mmHg.
Molecule CCC(Oc1ccc(CC(=O)Nc2cc(C)cc(Cl)c2)cc1)C(=O)O (centres undefined) has a Hill coefficient (n50) [1] of 2.6, a P50e/P50c [2] of 2.6 and a P50e [3] of 13.1 mmHg.
Molecule CCCCC(Oc1ccc(CC(=O)Nc2cc(C)cc(C)c2)cc1)C(=O)O (centres undefined) has a Hill coefficient (n50) [1] of 2.5, a P50e/P50c [2] of 3.4 and a P50e [3] of 17 mmHg.
For Cc1cc(C)cc(NC(=O)Cc2ccc(OC3(C(=O)O)CCCC3C)cc2)c1 (racemic), the Hill coefficient (n50) [1] was 2.3 and 1.6, the P50e/P50c [2] was 4.3 and the P50e [4] was 67.2 mmHg. It also gave a ΔP50 (P50e minus P50c) [5] of 40.1 mmHg, a P50e [3] of 21.6 mmHg and a P50c [6] of 26.5 mmHg. The P50e [7] was 66 mmHg.
CCCC(C)(Oc1ccc(CC(=O)Nc2cc(C)cc(C)c2)cc1)C(=O)O (centres undefined) showed a Hill coefficient (n50) [1] of 2.7, a P50e/P50c [2] of 2.3 and a P50e [3] of 11.7 mmHg.
With Cc1cc(C)cc(NC(=O)Cc2ccc(O[C@]3(C(=O)O)CCC[C@H]3C)cc2)c1 the Hill coefficient (n50) [1] was 2.4 and 1.6, the P50e/P50c [2] was 6.1 and the P50e [4] was 72.5 mmHg. It also gave a ΔP50 (P50e minus P50c) [5] of 47.6 mmHg, a P50e [3] of 30.7 mmHg and a P50c [6] of 27.9 mmHg. It also gave a P50e [7] of 78.5 mmHg.
Work on Cc1cc(C)cc(NC(=O)Cc2ccc(O[C@]3(C(=O)O)CCO[C@H]3C)cc2)c1 yielded a Hill coefficient (n50) [1] of 2.6, a P50e/P50c [2] of 1.9 and a P50e [3] of 9.3 mmHg.
For Cc1cc(C)cc(NC(=O)Cc2ccc(OC(C)C(=O)O)cc2)c1 (racemic) [listing 1 of 2 here], the Hill coefficient (n50) [1] was 2.6 and 2, the P50e/P50c [2] was 1.9 and the ΔP50 (P50e minus P50c) [5] was 18.2 mmHg. The P50e [3] was 9.3 mmHg.
CCC(Oc1ccc(CC(=O)Nc2cc(C)cc(C)c2)cc1)C(=O)O (single isomer, unassigned; (-)) gave a Hill coefficient (n50) [1] of 2.8, a P50e/P50c [2] of 2 and a P50e [3] of 9.8 mmHg.
In the case of Cc1cc(C)cc(NC(=O)Cc2ccc(OC(C)(C)C(=O)O)cc2)c1 [EFAPROXIRAL], the Hill coefficient (n50) [1] is reported as 2.3 and 1.47, the P50e/P50c [2] is reported as 4.7 and the P50e [4] is reported as 73.4 mmHg. It also gave a ΔP50 (P50e minus P50c) [5] of 45.2 mmHg, a P50e [3] of 23.4 mmHg and a P50c [6] of 29.8 mmHg. For the same molecule, the P50e [7] was 76.5 mmHg.
CCCC(Oc1ccc(CC(=O)Nc2cc(C)cc(C)c2)cc1)C(=O)O (centres undefined) showed a Hill coefficient (n50) [1] of 2.5, a P50e/P50c [2] of 3.2 and a P50e [3] of 16.1 mmHg.
For CC1CCCC1(Oc1ccc(CC(=O)Nc2ccc3c(c2)CCC3)cc1)C(=O)O (centres undefined), the Hill coefficient (n50) [1] was 2.6, the P50e/P50c [2] was 2.8 and the P50e [3] was 13.8 mmHg.
Molecule Cc1cc(C)cc(NC(=O)Cc2ccc(OC(C)C(=O)O)cc2)c1 (racemic) [listing 2 of 2 here] has a P50e [4] of 43.5 mmHg, a P50c [6] of 27.2 mmHg and a P50e [7] of 47.2 mmHg.
Cc1cc(Cl)cc(NC(=O)Cc2ccc(OC3(C(=O)O)CCCC3C)cc2)c1 (centres undefined) showed a Hill coefficient (n50) [1] of 2.4, a P50e/P50c [2] of 4.4 and a P50e [3] of 21.9 mmHg.
For Cc1cc(C)cc(NC(=O)Cc2ccc(OC3(C(=O)O)CCCC3)cc2)c1, the Hill coefficient (n50) [1] was 2.4 and 1.66, the P50e/P50c [2] was 5.1 and the P50e [4] was 67.7 mmHg. For the same molecule, the ΔP50 (P50e minus P50c) [5] was 42.3 mmHg, the P50e [3] was 25.7 mmHg and the P50C [6] was 28.9 mmHg. For the same molecule, the P50e [7] was 74.7 mmHg.
In the case of Cc1cc(C)cc(NC(=O)Cc2ccc(O[C@@]3(C(=O)O)CCC[C@@H]3C)cc2)c1, the P50e [8] is reported as 49.7 mmHg, the P50e [9] is reported as 42.4 mmHg and the Hill coefficient (n50) [1] is reported as 2.6 and 1.8. It also gave a P50e/P50c [2] of 4, a ΔP50 (P50e minus P50c) [5] of 20.6 mmHg and a P50e [10] of 46.8 mmHg. The P50e [3] was 19.9 mmHg and the P50c [11] was 25.7 mmHg.
For CCC(C)(Oc1ccc(CC(=O)Nc2cc(C)cc(Cl)c2)cc1)C(=O)O (centres undefined), the Hill coefficient (n50) [1] was 2.5, the P50e/P50c [2] was 3.3 and the P50e [3] was 16.6 mmHg.
In the case of Cc1cc(Cl)cc(NC(=O)Cc2ccc(OC3(C(=O)O)CCC(C)C3)cc2)c1 (centres undefined), the Hill coefficient (n50) [1] is reported as 2.4, the P50e/P50c [2] is reported as 2.8 and the P50e [3] is reported as 14 mmHg.
Molecule Cc1cc(C)cc(NC(=O)Cc2ccc(OC(F)C(=O)O)cc2)c1 (centres undefined) has a Hill coefficient (n50) [1] of 2.5, a P50e/P50c [2] of 1.2 and a P50e [3] of 5.9 mmHg.
With Cc1cc(C)cc(NC(=O)Cc2ccc(OC(C)C(=O)O)cc2)c1 (single isomer, unassigned; (+)) [listing 1 of 2 here] the Hill coefficient (n50) [1] was 2.6 and 1.9, the P50e/P50c [2] was 2 and the ΔP50 (P50e minus P50c) [5] was 20.7 mmHg. The P50e [3] was 9.8 mmHg.
Molecule Cc1cc(C)cc(NC(=O)Cc2ccc(OC3(C(=O)O)CCC(C)C3)cc2)c1 (centres undefined) has a Hill coefficient (n50) [1] of 2.5, a P50e/P50c [2] of 2.6 and a P50e [3] of 12.9 mmHg.
Cc1cc(C)cc(NC(=O)Cc2ccc(OC3(C(=O)O)CCOCC3)cc2)c1 gave a Hill coefficient (n50) [1] of 2.4, a P50e/P50c [2] of 1.5 and a P50e [3] of 7.6 mmHg.
Molecule Cc1cc(C)cc(NC(=O)Cc2ccc(OC3(C(=O)O)CCCC(C)C3)cc2)c1 (centres undefined) has a Hill coefficient (n50) [1] of 2.5, a P50e/P50c [2] of 2.1 and a P50e [3] of 10.3 mmHg.
Molecule CCC(Oc1ccc(CC(=O)Nc2cc(C)cc(C)c2)cc1)C(=O)O (single isomer, unassigned; (+)) has a Hill coefficient (n50) [1] of 2.7, a P50e/P50c [2] of 3.6 and a P50e [3] of 18 mmHg.
For COCC(C)(Oc1ccc(CC(=O)Nc2cc(C)cc(C)c2)cc1)C(=O)O (centres undefined), the Hill coefficient (n50) [1] was 2.4, the P50e/P50c [2] was 1.7 and the P50e [3] was 8.4 mmHg.
With CCC(C)(Oc1ccc(CC(=O)Nc2cc(C)cc(C)c2)cc1)C(=O)O (stereo in doubt; 10) the Hill coefficient (n50) [1] was 2.4, the P50e/P50c [2] was 2.7 and the P50e [3] was 13.3 mmHg.
CC1CCC(Oc2ccc(CC(=O)Nc3ccc4c(c3)CCC4)cc2)(C(=O)O)C1 (centres undefined) showed a Hill coefficient (n50) [1] of 2.6, a P50e/P50c [2] of 2.5 and a P50e [3] of 12.7 mmHg.
CCC(Oc1ccc(CC(=O)Nc2ccc3c(c2)CCC3)cc1)C(=O)O (centres undefined) showed a Hill coefficient (n50) [1] of 2.6, a P50e/P50c [2] of 1.8 and a P50e [3] of 9.1 mmHg.
For Cc1cc(C)cc(NC(=O)Cc2ccc(OC(C)C(=O)O)cc2)c1 (single isomer, unassigned; (-)) [listing 1 of 2 here], the Hill coefficient (n50) [1] was 2.5 and 2.2, the P50e/P50c [2] was 1.3 and the ΔP50 (P50e minus P50c) [5] was 12.3 mmHg. The P50e [3] was 6.6 mmHg.
Molecule Cc1cc(Cl)cc(NC(=O)Cc2ccc(OC(C)C(=O)O)cc2)c1 (centres undefined) has a Hill coefficient (n50) [1] of 2.6, a P50e/P50c [2] of 1.9 and a P50e [3] of 9.4 mmHg.
Cc1cc(C)cc(NC(=O)Cc2ccc(OC(C)C(=O)O)cc2)c1 (single isomer, unassigned; (-)) [listing 2 of 2 here] showed a P50e [4] of 40.5 mmHg, a P50c [6] of 27.8 mmHg and a P50e [7] of 39.7 mmHg.
For Cc1cc(Cl)cc(NC(=O)Cc2ccc(OC(C)(C)C(=O)O)cc2)c1, the Hill coefficient (n50) [1] was 2.4, the P50e/P50c [2] was 4.4 and the P50e [3] was 21 mmHg.
For Cc1cc(C)cc(NC(=O)Cc2ccc(OC(C)C(=O)O)cc2)c1 (single isomer, unassigned; (+)) [listing 2 of 2 here], the P50e [4] was 48.7 mmHg, the P50c [6] was 27.3 mmHg and the P50e [7] was 47.4 mmHg.
CCC(Oc1ccc(CC(=O)Nc2cc(C)cc(C)c2)cc1)C(=O)O (stereo in doubt; 32) gave a Hill coefficient (n50) [1] of 2.7, a P50e/P50c [2] of 2.6 and a P50e [3] of 13 mmHg.
In the case of CCC(C)(Oc1ccc(CC(=O)Nc2ccc3c(c2)CCC3)cc1)C(=O)O (centres undefined), the Hill coefficient (n50) [1] is reported as 2.3, the P50e/P50c [2] is reported as 2.1 and the P50e [3] is reported as 10.6 mmHg.
CCC(C)(Oc1ccc(CC(=O)Nc2cc(C)cc(C)c2)cc1)C(=O)O (stereo in doubt; (-)-10) showed a Hill coefficient (n50) [1] of 2.3, a P50e/P50c [2] of 2.1 and a P50e [3] of 10.5 mmHg.
